Experimental findings from publication PMC9826239 (Angewandte Chemie (International Ed. in English), 2022) are described below.

Residues, ends and D or L forms follow the SMILES beside them. *: point of attachment. X1 = [N-]=[N+]=NCCOCCOCCOCCOCC(=O)*

Data set [1] has as its system E-selectin on HUVEC cells. The class given is cell-based, human. Particulars: 10 μM in HKR pH 7.4, 30 min; 10 ng/mL TNFα for 12 h; heparin/HKR washes. In a few lines:
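Human umbilical vein endothelial cells (HUVEC) were cultured as two parallel sets, with or without TNFα, to induce E‑selectin overexpression. Both sets were incubated for 30 min with 10 μM rhodamine‑labelled peptide/[60]fullerene conjugate (binding peptide or non‑binding control sequence). Cells were then washed thoroughly with heparin and HKR buffer and imaged by live‑cell confocal microscopy.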

In a further data set the target is T1, E-selectin (Homo sapiens, UniProt P16581).
T1 sequence (P16581 22-610): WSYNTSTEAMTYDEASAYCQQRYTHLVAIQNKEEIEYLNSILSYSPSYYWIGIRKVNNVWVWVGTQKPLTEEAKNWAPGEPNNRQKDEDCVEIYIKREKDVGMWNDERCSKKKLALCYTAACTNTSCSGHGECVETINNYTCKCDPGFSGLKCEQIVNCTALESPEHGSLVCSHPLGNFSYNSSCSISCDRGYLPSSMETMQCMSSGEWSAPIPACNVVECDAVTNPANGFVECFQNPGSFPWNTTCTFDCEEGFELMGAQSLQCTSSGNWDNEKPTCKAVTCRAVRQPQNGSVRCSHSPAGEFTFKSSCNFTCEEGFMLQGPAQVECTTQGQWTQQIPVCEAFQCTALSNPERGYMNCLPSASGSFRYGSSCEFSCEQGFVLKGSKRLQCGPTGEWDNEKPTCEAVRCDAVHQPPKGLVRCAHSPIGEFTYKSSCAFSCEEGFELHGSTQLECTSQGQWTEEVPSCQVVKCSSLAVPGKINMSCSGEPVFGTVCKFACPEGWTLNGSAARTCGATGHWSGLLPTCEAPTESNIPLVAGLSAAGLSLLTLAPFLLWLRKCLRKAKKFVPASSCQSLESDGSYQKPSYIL
Briefly: SPR direct binding to E-selectin-functionalized sensor chip.

A short description of data set [2]: Water solubility of peptides. Particulars: after HPLC purification; qualitative. The class given is physicochemical.

For the molecule C60-(ISELRSE)12 [FC], the “cell fluorescence, TNFα-treated HUVEC cells, confocal microscopy” value in data set [1] was “residual fluorescence”.
Turning to C60-(IELLQARK)12 [F1], the “dissociation behaviour in SPR sensorgrams” value at E-selectin ((12.5-0.78) μM, t>240 s, initial fast then extremely slow dissociation phase) was “two‐phase dissociation process”. The “affinity increase relative to its monomeric counterpart” value at E-selectin (F1 vs monomeric peptide, E-selectin SPR) is on record as “up to 3 orders of magnitude”. Also, on E-selectin (multivalent effect of F1, twelve peptide units, SI section 6.5, eq. 3), the “affinity enhancement (β) factor” value came out at 71.
What is called Kd is a measure of binding affinity in units of concentration. Low values mean higher affinity, high ones lower affinity. Turning to `CC[C@H](C)[C@H](N)C(=O)N[C@@H](CCC(=O)O)C(=O)N[C@@H](CC(C)C)C(=O)N[C@@H](CC(C)C)C(=O)N[C@@H](CCC(N)=O)C(=O)N[C@@H](C)C(=O)N[C@@H](CCCNC(=N)N)C(=O)N[C@@H](CCCCNC(=O)COCCOCCOCCOCCN=[N+]=[N-])C(N)=O` [P1, IELLQARK‐(PEG)4‐N3] (H-IELLQARK(X1)-NH2), at E-selectin, the affinity, expressed as Kd, was 51.6 µM. For the same molecule, in data set [2], the water solubility result is “excellent purity and water solubility”.
On E-selectin, `CC[C@H](C)[C@H](NC(=O)COCCOCCOCCOCCN=[N+]=[N-])C(=O)N[C@@H](CCC(=O)O)C(=O)N[C@@H](CC(C)C)C(=O)N[C@@H](CC(C)C)C(=O)N[C@@H](CCC(N)=O)C(=O)N[C@@H](C)C(=O)N[C@@H](CCCNC(=N)N)C(N)=O` [P2, N3‐(PEG)4‐IELLQAR] (X1-IELLQAR-NH2) registered a Kd of 2950 µM. Moreover, in data set [2], the water solubility result is “excellent purity and water solubility”.
